# Results: ChEMBL document CHEMBL3227952, “Potential organ- or tumor-imaging agents. 18. Radioiodinated diamines and bisquaternaries” (J Med Chem, 1979)
# Tests used:
# Liver [1] = assay: Drug uptake in Sprague-Dawley rat liver at 6.2 to 10.4 uCi, iv after 0.5 hrs by liquid scintillation counting; assay type: ADME, organism-based; conditions: in vivo, in the assay text read “well-scintillation gamma counting” for “liquid scintillation counting”
# How it was run: (§1)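 Three rats were killed at 0.5 h and five at 2 h by exsanguination under ether. Organs were rinsed, blotted and weighed, duplicate samples gamma-counted (87% efficiency), expressed as % administered dose/g, mean ± SEM.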
# Thyroid gland [2] = assay: Drug uptake in Sprague-Dawley rat thyroid at 6.2 to 10.4 uCi, iv after 0.5 hrs by liquid scintillation counting; assay type: ADME, organism-based; conditions: in vivo
# Brain [3] = assay: Drug uptake in Sprague-Dawley rat brain at 6.2 to 10.4 uCi, iv after 0.5 hrs by liquid scintillation counting; assay type: ADME, organism-based; conditions: in vivo
# How it was run: (§2)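 Adult male rats (200–420 g) given radioiodinated agent, 6.5–7.0 μCi/mg, in 0.10–0.15 mL of 0.1 N HCl. Dosing was by tail vein under ether. Rats were killed by exsanguination, three at 0.5 h and five at 2 h. Organs were rinsed, blotted and weighed, with duplicate samples counted for radioactivity. Results are % administered dose/g, mean ± SEM.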
# Adrenal [4] = assay: Drug uptake in Sprague-Dawley rat adrenal at 6.2 to 10.4 uCi, iv after 2 hrs by liquid scintillation counting; assay type: ADME, organism-based, Adrenal gland; conditions: in vivo; how it was run: as §2
# Pancreas [5] = assay: Drug uptake in Sprague-Dawley rat pancreas at 6.2 to 10.4 uCi, iv after 2 hrs by liquid scintillation counting; assay type: ADME, organism-based; conditions: in vivo
# [6] = Drug uptake in Sprague-Dawley rat dorsolateral prostate at 6.2 to 10.4 uCi, iv after 2 hrs by liquid scintillation counting; assay type: ADME, organism-based, Prostate gland; conditions: in vivo; how it was run: as §2
# Testes [7] = assay: Drug uptake in Sprague-Dawley rat testes at 6.2 to 10.4 uCi, iv after 0.5 hrs by liquid scintillation counting; assay type: ADME, organism-based, Testis; conditions: in vivo
# Lung [8] = assay: Drug uptake in Sprague-Dawley rat lung at 6.2 to 10.4 uCi, iv after 0.5 hrs by liquid scintillation counting; assay type: ADME, organism-based; conditions: in vivo, in the assay text read “well-scintillation gamma counting” for “liquid scintillation counting”; how it was run: as §1
# Liver [9] = assay: Drug uptake in Sprague-Dawley rat liver at 6.2 to 10.4 uCi, iv after 2 hrs by liquid scintillation counting; assay type: ADME, organism-based; conditions: in vivo, in the assay text read “well-scintillation gamma counting” for “liquid scintillation counting”; how it was run: as §1
# Lung [10] = assay: Drug uptake in Sprague-Dawley rat lung at 6.2 to 10.4 uCi, iv after 2 hrs by liquid scintillation counting; assay type: ADME, organism-based; conditions: in vivo
# [11] = Drug uptake in Sprague-Dawley rat diaphragm at 6.2 to 10.4 uCi, iv after 2 hrs by liquid scintillation counting; assay type: ADME, organism-based; conditions: in vivo; how it was run: as §2
# [12] = Drug uptake in Sprague-Dawley rat ventral prostate at 6.2 to 10.4 uCi, iv after 2 hrs by liquid scintillation counting; assay type: ADME, organism-based, Prostate gland; conditions: in vivo
# How it was run: (§3)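 Adult male Sprague-Dawley rats (200–420 g) with free access to food and water. Under ether anesthesia, each received 6.2–10.4 μCi (6.5–7.0 μCi/mg) of tracer in 0.10–0.15 mL of 0.1 N HCl vehicle, iv via the tail vein. Rats were killed by exsanguination at 0.5 h (3 rats) or 2 h (5 rats). Organs were rinsed, blotted and weighed; duplicate samples were counted. Results are % administered dose/g, mean ± SEM.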
# Spleen [13] = assay: Drug uptake in Sprague-Dawley rat spleen at 6.2 to 10.4 uCi, iv after 0.5 hrs by liquid scintillation counting; assay type: ADME, organism-based; conditions: in vivo, in the assay text read “well-scintillation gamma counting” for “liquid scintillation counting”; how it was run: as §1
# Heart [14] = assay: Drug uptake in Sprague-Dawley rat heart at 6.2 to 10.4 uCi, iv after 2 hrs by liquid scintillation counting; assay type: ADME, organism-based; conditions: in vivo, in the assay text read “well-scintillation gamma counting” for “liquid scintillation counting”; how it was run: as §2
# Kidney [15] = assay: Drug uptake in Sprague-Dawley rat kidney at 6.2 to 10.4 uCi, iv after 2 hrs by liquid scintillation counting; assay type: ADME, organism-based; conditions: in vivo, in the assay text read “well-scintillation gamma counting” for “liquid scintillation counting”; how it was run: as §1
# Duodenum [16] = assay: Drug uptake in Sprague-Dawley rat duodenum at 6.2 to 10.4 uCi, iv after 0.5 hrs by liquid scintillation counting; assay type: ADME, organism-based; conditions: in vivo; how it was run: as §2
# Spleen [17] = assay: Drug uptake in Sprague-Dawley rat spleen at 6.2 to 10.4 uCi, iv after 2 hrs by liquid scintillation counting; assay type: ADME, organism-based; conditions: in vivo
# [18] = Drug uptake in Sprague-Dawley rat diaphragm at 6.2 to 10.4 uCi, iv after 0.5 hrs by liquid scintillation counting; assay type: ADME, organism-based; conditions: in vivo; how it was run: as §2
# Duodenum [19] = assay: Drug uptake in Sprague-Dawley rat duodenum at 6.2 to 10.4 uCi, iv after 2 hrs by liquid scintillation counting; assay type: ADME, organism-based; conditions: in vivo; how it was run: as §2
# Heart [20] = assay: Drug uptake in Sprague-Dawley rat heart at 6.2 to 10.4 uCi, iv after 0.5 hrs by liquid scintillation counting; assay type: ADME, organism-based; conditions: in vivo; how it was run: as §2
# [21] = Drug uptake in Sprague-Dawley rat dorsolateral prostate at 6.2 to 10.4 uCi, iv after 0.5 hrs by liquid scintillation counting; assay type: ADME, organism-based, Prostate gland; conditions: in vivo; how it was run: as §2
# Blood [22] = assay: Drug uptake in Sprague-Dawley rat blood at 6.2 to 10.4 uCi, iv after 0.5 hrs by liquid scintillation counting; assay type: ADME, organism-based; conditions: in vivo; how it was run: as §2
# [23] = Drug uptake in Sprague-Dawley rat ventral prostate at 6.2 to 10.4 uCi, iv after 0.5 hrs by liquid scintillation counting; assay type: ADME, organism-based, Prostate gland; conditions: in vivo; how it was run: as §3
# Pituitary gland [24] = assay: Drug uptake in Sprague-Dawley rat pituitary at 6.2 to 10.4 uCi, iv after 2 hrs by liquid scintillation counting; assay type: ADME, organism-based; conditions: in vivo
# Adrenal [25] = assay: Drug uptake in Sprague-Dawley rat adrenal at 6.2 to 10.4 uCi, iv after 0.5 hrs by liquid scintillation counting; assay type: ADME, organism-based, Adrenal gland; conditions: in vivo; how it was run: as §2
# Blood [26] = assay: Drug uptake in Sprague-Dawley rat blood at 6.2 to 10.4 uCi, iv after 2 hrs by liquid scintillation counting; assay type: ADME, organism-based; conditions: in vivo; how it was run: as §2
# Kidney [27] = assay: Drug uptake in Sprague-Dawley rat kidney at 6.2 to 10.4 uCi, iv after 0.5 hrs by liquid scintillation counting; assay type: ADME, organism-based; conditions: in vivo
# Testes [28] = assay: Drug uptake in Sprague-Dawley rat testes at 6.2 to 10.4 uCi, iv after 2 hrs by liquid scintillation counting; assay type: ADME, organism-based, Testis; conditions: in vivo
# [29] = Drug uptake in Sprague-Dawley rat bone marrow at 6.2 to 10.4 uCi, iv after 0.5 hrs by liquid scintillation counting; assay type: ADME, organism-based; conditions: in vivo; how it was run: as §2
# Thyroid gland [30] = assay: Drug uptake in Sprague-Dawley rat thyroid at 6.2 to 10.4 uCi, iv after 2 hrs by liquid scintillation counting; assay type: ADME, organism-based; conditions: in vivo
# Pancreas [31] = assay: Drug uptake in Sprague-Dawley rat pancreas at 6.2 to 10.4 uCi, iv after 0.5 hrs by liquid scintillation counting; assay type: ADME, organism-based; conditions: in vivo, in the assay text read “well-scintillation gamma counting” for “liquid scintillation counting”; how it was run: as §1
# [32] = Drug uptake in Sprague-Dawley rat bone marrow at 6.2 to 10.4 uCi, iv after 2 hrs by liquid scintillation counting; assay type: ADME, organism-based; conditions: in vivo; how it was run: as §2
# Pituitary gland [33] = assay: Drug uptake in Sprague-Dawley rat pituitary at 6.2 to 10.4 uCi, iv after 0.5 hrs by liquid scintillation counting; assay type: ADME, organism-based; conditions: in vivo, in the assay text read “well-scintillation gamma counting” for “liquid scintillation counting”; how it was run: as §1
# Brain [34] = assay: Drug uptake in Sprague-Dawley rat brain at 6.2 to 10.4 uCi, iv after 2 hrs by liquid scintillation counting; assay type: ADME, organism-based; conditions: in vivo; how it was run: as §2
compound,measurement,setting,value
NCc1ccc(CN)c([125I])c1,Drug uptake,Liver [1],1.008 % ID/g
same,Drug uptake,Thyroid gland [2],2.457 % ID/g
same,Drug uptake,Brain [3],0.063 % ID/g
same,Drug uptake,Adrenal [4],1.577 % ID/g
same,Drug uptake,Pancreas [5],0.617 % ID/g
same,Drug uptake,[6],0.436 % ID/g
same,Drug uptake,Testes [7],0.036 % ID/g
same,Drug uptake,Lung [8],2.384 % ID/g
same,Drug uptake,Liver [9],0.949 % ID/g
same,Drug uptake,Lung [10],2.261 % ID/g
same,Drug uptake,[11],0.293 % ID/g
same,Drug uptake,[12],0.293 % ID/g
same,Drug uptake,Spleen [13],0.844 % ID/g
same,Drug uptake,Heart [14],0.44 % ID/g
same,Drug uptake,Kidney [15],1.67 % ID/g
same,Drug uptake,Duodenum [16],0.485 % ID/g
same,Drug uptake,Spleen [17],0.988 % ID/g
same,Drug uptake,[18],0.38 % ID/g
same,Drug uptake,Duodenum [19],0.343 % ID/g
same,Drug uptake,Heart [20],0.553 % ID/g
same,Drug uptake,[21],0.32 % ID/g
same,Drug uptake,Blood [22],0.073 % ID/g
same,Drug uptake,[23],0.296 % ID/g
same,Drug uptake,Pituitary gland [24],0.681 % ID/g
same,Drug uptake,Adrenal [25],1.732 % ID/g
same,Drug uptake,Blood [26],0.041 % ID/g
same,Drug uptake,Kidney [27],1.926 % ID/g
same,Drug uptake,Testes [28],0.048 % ID/g
same,Drug uptake,[29],0.44 % ID/g
same,Drug uptake,Thyroid gland [30],3.476 % ID/g
same,Drug uptake,Pancreas [31],0.657 % ID/g
same,Drug uptake,[32],0.682 % ID/g
same,Drug uptake,Pituitary gland [33],0.533 % ID/g
same,Drug uptake,Brain [34],0.088 % ID/g
